Assay results from paper PMC8263925 (The Journal of General Physiology, 2021).
Residue numbers refer to the chain shown, from its start.

Experiments:
Hv1 R211A = assay: Inside-out patch time course of inhibition, mutant channel; format: cell-based, human; details: 50 µM
Outline: (§1)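 Xenopus oocytes injected with mutant-channel mRNA 1–3 d earlier, kept at 18°C in ND96. Inside-out patches at 22 ± 1°C in symmetric Mes/TEA solutions, pH 6.0. Held at −40 mV and pulsed to +120 mV at relative depolarization time 0.2 (3 s/15 s). 50 µM perfused into bath. End-pulse current leak- and rundown-corrected. Decay fitted double-exponentially (τfast, τslow, cfast, cslow); washout recovery single-exponentially (τoff).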

Hv1 E153C = molecular target: T1, Hv1 E153C (Homo sapiens, UniProt Q96D96, E153C); assay: as above; format: cell-based
T1 sequence (Q96D96 1-273 E153C): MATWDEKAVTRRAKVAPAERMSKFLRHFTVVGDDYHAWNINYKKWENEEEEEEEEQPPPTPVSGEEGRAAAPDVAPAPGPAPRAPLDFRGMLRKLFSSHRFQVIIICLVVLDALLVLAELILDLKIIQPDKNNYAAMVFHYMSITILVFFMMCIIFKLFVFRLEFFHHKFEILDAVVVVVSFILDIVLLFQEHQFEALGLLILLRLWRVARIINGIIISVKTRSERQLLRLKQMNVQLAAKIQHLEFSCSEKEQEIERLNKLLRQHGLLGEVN
Outline: as §1

Hv1 WT [1] = molecular target: T2, Hv1 WT (Homo sapiens, UniProt Q96D96); assay: Kinetic simulation of HIF-mediated inhibition, four-state model S; details: room temperature, closed VSD
T2 sequence (Q96D96 1-273): T1 sequence (Q96D96 1-273 E153C) with C153E

Hv1 E171Q = molecular target: T3, Hv1 E171Q (Homo sapiens, UniProt Q96D96, E171Q); assay: Inside-out patch time course of inhibition, mutant channel; format: cell-based; details: 50 µM
T3 sequence (Q96D96 1-273 E171Q): T1 sequence (Q96D96 1-273 E153C) with C153E, E171Q
Outline: as §1

Hv1 D174E = molecular target: T4, Hv1 D174E (Homo sapiens, UniProt Q96D96, D174E); assay: as above; format: cell-based
T4 sequence (Q96D96 1-273 D174E): T1 sequence (Q96D96 1-273 E153C) with C153E, D174E
Outline: as §1

Hv1 F156A = molecular target: T5, Hv1 F156A (Homo sapiens, UniProt Q96D96, F156A); assay: as above; format: cell-based; details: 50 µM
T5 sequence (Q96D96 1-273 F156A): T1 sequence (Q96D96 1-273 E153C) with C153E, F156A
Outline: as §1

Hv1 S181A = assay: as above; format: cell-based, human; details: 50 µM
Outline: as §1

Hv1 WT [2] = molecular target: T2, Hv1 WT; assay: G-V; format: cell-based
Outline: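 Oocytes expressing WT channel (mRNA injected 1–3 d before). Inside-out patches at 22 ± 1°C; bath and pipette 100 mM Mes, 30 mM TEA methanesulfonate, 5 mM TEA chloride, 5 mM EGTA, pH 6.0. Steps to −20 to +130 mV, tails at −40 mV, with or without 50 µM in bath. G = (Itest − Itail)/(Vtest − Vtail), rundown-corrected via reference step. Boltzmann fit gave V1/2 and slope. ≥5 patches, SEM.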

Hv1 WT [3] = molecular target: T2, Hv1 WT; assay: Inside-out patch, pulsed application of inhibitor to the closed channel; format: cell-based; details: for channel inhibition under pulsed conditions: 100 µM pulses
Outline: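 WT channel, inside-out oocyte patches, pH 6.0. Test compound (100 µM) applied in 3 s pulses while the membrane was held closed at −40 mV, or at 0 mV or −80 mV. Current read after each pulse with a step to +120 mV. Control pulses of a reference Hv1 inhibitor given first to confirm complete washout between depolarizations.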

Hv1 D185A = molecular target: T6, Hv1 D185A (Homo sapiens, UniProt Q96D96, D185A); assay: Inside-out patch time course of inhibition, mutant channel; format: cell-based; details: 50 µM
T6 sequence (Q96D96 1-273 D185A): T1 sequence (Q96D96 1-273 E153C) with C153E, D185A
Outline: as §1

total extent of inhibition vs WT (Hv1 E153C; 50 µM): did not decrease
relative contribution of the slow component, cslow / (cfast + cslow) (Hv1 E153C; 50 μM, RDT = 0.2): 0.80
τoff, recovery from inhibition (Hv1 E153C; after 50 µM, RDT = 0.2): 294 ± 57 s
energy barriers to cross in and out of site 2 (Hv1 WT [1]): ~20 kcal/mol
reduction of the extent of inhibition vs WT (Hv1 E171Q): 46%
τslow (Hv1 E171Q; too slow to be accurately quantified): > 200 s
reduction of the extent of inhibition vs WT (Hv1 D174E; 50 µM): 35%
τslow (Hv1 D174E; 50 µM, too slow to be accurately quantified): > 200 s
τoff, recovery from inhibition (Hv1 D174E; after 50 µM, RDT = 0.2): 37 ± 6 s
effect of mutation on inhibition (Hv1 F156A): did not result in any significant change
shift to more positive potentials in the V1/2 of activation (Hv1 WT [2]; 50 μM, pHi = pHo = 6.0): ~15 mV
slope of G-V curve in the presence of inhibitor (Hv1 WT [2]; 50 µM, pHi = pHo = 6.0 (11 ± 1 without HIF)): 13 ± 1 mV
V1/2 of G-V curve in the presence of inhibitor (Hv1 WT [2]; 50 µM, pHi = pHo = 6.0 (53 ± 3 mV without HIF)): 68 ± 2 mV
τ of current decay under pulsed application (Hv1 WT [3]; 100 μM for 3 s pulses, membrane at −40 mV during application, single-exponential): 46 ± 4 s
channel inhibition under pulsed conditions (Hv1 WT [3]; membrane held at 0 mV): 55 ± 3%
channel inhibition under pulsed conditions (Hv1 WT [3]; membrane held at −80 mV): 33 ± 4%
effect of mutation on extent or time course of inhibition (Hv1 D185A): did not appreciably affect
Compound: Cc1[nH]c(N)nc1CCC(=O)c1cc(F)cc(F)c1 [HIF, 3-(2-amino-5-methyl-1H-imidazol-4-yl)-1-(3,5-difluorophenyl)propan-1-one]
higher inhibition (decreased steady-state remaining current) vs WT (Hv1 R211A): 15%
reduction in τslow vs WT (Hv1 R211A): 64%
higher inhibition vs WT (Hv1 S181A): 7%
reduction in τslow vs WT (Hv1 S181A): 26%
